tested on: LNCaP; assay: Cytotoxicity against human LNCAP cells after 48 hrs by MTT assay; format: functional, cell-based
Method in brief: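 LNCaP cells (ATCC CRL1740) grown in RPMI with 10% FBS, streptomycin and penicillin at 37 °C, 5% CO2. Seeded 2 × 10^5 cells/well and exposed to a range of compound concentrations for 48 h at 37 °C. MTT was then added for 4 h at 37 °C. Formazan was dissolved in DMSO and absorbance read at 540 nm. IC50 derived; run in triplicate.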

Row | SMILES | IC50 [µM]
1 | COc1cc(/C=C(C(=O)NCCc2ccc(O)cc2)\C(=C/c2ccc(O)c(OC)c2)C(=O)NCCc2ccc(O)cc2)ccc1O [CANNABISIN G] | 76
2 | COc1cc([C@@H]2Oc3c(OC)cc(/C=C/C(=O)NCCc4ccc(O)cc4)cc3[C@H]2C(=O)NCCc2ccc(O)cc2)ccc1O [GROSSAMIDE] | 33
3 | COc1cc(/C=C(C(=O)NCCc2ccc(O)cc2)/C(=C/c2ccc(O)c(OC)c2)C(=O)NCCc2ccc(O)cc2)ccc1O [HYOSCYAMIDE] | > 100
4 | CCCCCCCCCCCCCCCCCC(=O)OCC(O)CO (stereo unspecified) [GLYCERYL MONOSTEARATE] | > 100
5 | CCCCC/C=C\C/C=C\CCCCCCCC(=O)OC(CO)COC(=O)CCCCCCC/C=C/C/C=C/CCCCC (stereo unspecified) | > 100
6 | COc1cc([C@@H]2c3cc(O)c(OC)cc3C=C(C(=O)NCCc3ccc(O)cc3)[C@H]2C(=O)NCCc2ccc(O)cc2)ccc1O [CANNABISIN D] | 81
7 | COc1cc(/C=C/C(=O)NCCc2ccc(O)cc2)ccc1O [N-TRANS-FERULOYL TYRAMINE] | > 100
8 | CCCCC/C=C\C/C=C/CCCCCCCC(=O)OCC(O)COC(=O)CCCCCCC/C=C\CCCCCCCC (stereo unspecified) | > 100
9 | COc1cc(/C=C/C(=O)OCCCCCCCCCCCCCCCCCCCCCCCCOC(=O)/C=C/c2ccc(O)c(OC)c2)ccc1O | > 100
10 | CCCCC/C=C\C/C=C\CCCCCCCC(=O)OCC(O)COC(=O)CCCCCCCCCCCCCCCCCC (stereo unspecified) | > 100
11 | CCCCC/C=C\C/C=C\CCCCCCCC(=O)OCC(O)CO (stereo unspecified) | > 100
